The source of these data is ChEMBL document CHEMBL3272093, “Antibacterial halogenoacetyl derivatives of amino acids and simple peptides” (1977).

For assay [1], the target named is T1, D-alanyl-D-alanine carboxypeptidase DacA (Geobacillus stearothermophilus) (UniProt Q05523).
T1 sequence (whole entry): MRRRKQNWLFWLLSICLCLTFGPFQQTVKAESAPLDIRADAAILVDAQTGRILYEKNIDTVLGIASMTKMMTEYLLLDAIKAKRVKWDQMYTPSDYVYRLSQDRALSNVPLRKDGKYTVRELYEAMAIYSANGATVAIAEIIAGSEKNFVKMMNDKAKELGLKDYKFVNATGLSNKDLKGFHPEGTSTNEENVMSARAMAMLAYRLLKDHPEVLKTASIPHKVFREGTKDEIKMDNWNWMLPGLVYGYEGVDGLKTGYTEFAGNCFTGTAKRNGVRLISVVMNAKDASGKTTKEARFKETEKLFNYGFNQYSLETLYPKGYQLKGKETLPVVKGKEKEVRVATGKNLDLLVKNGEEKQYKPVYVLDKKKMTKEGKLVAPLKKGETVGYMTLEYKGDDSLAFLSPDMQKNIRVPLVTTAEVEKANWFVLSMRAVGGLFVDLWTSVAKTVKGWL
In words: Inhibition of Bacillus stearothermophilus DD-carboxypeptidase using UDP-N-acetylmuramyl-L-alanyl-meso-diaminopimeloyl-D-alanyl-D-alanine as substrate at 10 to 100 ug/ml. A digest of the protocol: (§1)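 Enzymes tested for release of D-alanine, measured with D-amino acid oxidase. Compounds assayed at 10 and 100 μg/mL. Substrates: Ac2-L-Lys-D-Ala-D-Ala for the Streptomyces R61 enzyme; UDP-N-acetylmuramyl-L-alanyl-meso-diaminopimeloyl-D-alanyl-D-alanine for the B. stearothermophilus and S. typhimurium enzymes.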

The next assay relates to Escherichia coli. In words: Antibacterial activity against Escherichia coli assessed as inhibition of growth after 18 hrs by broth culture method. It is filed as functional. A digest of the protocol:
(§2)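 Broth dilution in 0.5 mL Sensitivity Test Broth, inoculated with 0.2 mL of a 10^-4 dilution of an 18-h broth culture. MIC read after 18-h incubation as the lowest concentration preventing growth.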

Assay [2] relates to Salmonella enterica subsp. enterica serovar Typhimurium. As to the kind of experiment: Inhibition of Salmonella typhimurium DD-carboxypeptidase using UDP-N-acetylmuramyl-L-alanyl-meso-diaminopimeloyl-D-alanyl-D-alanine as substrate at 10 to 100 ug/ml. A digest of the protocol: as §1
Another assay has as its system Staphylococcus aureus. In words: Antibacterial activity against Staphylococcus aureus assessed as inhibition of growth after 18 hrs by broth culture method. The assay is classed as functional. In outline: as §2
Assay [3] deals with D-alanyl-D-alanine carboxypeptidase (Streptomyces sp. R61) (UniProt P15555). As to the kind of experiment: Inhibition of Streptomyces R61 DD-carboxypeptidase using Ac2-L-Lys-D-Ala-D-Ala as substrate at 10 to 100 ug/ml. In outline: as §1

In brackets after ≈: the same amount, converted by molar mass. Activity calls are given as the source filed them. No cut-off for these calls is given here.

Chain of D-alanyl-D-alanine carboxypeptidase (Streptomyces sp. R61) (P15555 whole entry): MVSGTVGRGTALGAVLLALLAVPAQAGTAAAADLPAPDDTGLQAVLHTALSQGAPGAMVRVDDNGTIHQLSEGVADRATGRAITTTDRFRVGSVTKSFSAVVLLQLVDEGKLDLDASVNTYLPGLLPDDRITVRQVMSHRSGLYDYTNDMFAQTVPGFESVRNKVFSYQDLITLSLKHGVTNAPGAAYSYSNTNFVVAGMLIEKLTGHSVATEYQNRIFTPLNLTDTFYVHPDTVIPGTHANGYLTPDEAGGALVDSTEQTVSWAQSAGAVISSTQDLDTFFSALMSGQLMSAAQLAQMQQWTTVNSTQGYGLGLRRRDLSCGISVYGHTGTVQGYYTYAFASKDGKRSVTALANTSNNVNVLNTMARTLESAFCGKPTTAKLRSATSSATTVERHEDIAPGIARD

The MIC is the least concentration at which growth counts as inhibited. Consider `O=C(CI)NCCC(=O)OCc1ccccc1`, for which the inhibition entry in assay [1], in assay [2] and in assay [3] was “inactive” throughout. The results for the MIC with Escherichia coli and with Staphylococcus aureus were 500 µg/mL (≈ 1440 µM) and 7.5 µg/mL (≈ 21.6 µM), respectively.
Turning to `O=C(O)CCCCNC(=O)CI`, the inhibition result in assay [1], in assay [2] and in assay [3] was “inactive” throughout. For the same molecule, the results for the MIC in the assay on Escherichia coli and in the assay on Staphylococcus aureus were 500 µg/mL (≈ 1750 µM) and 125 µg/mL (≈ 438 µM), respectively.
With `CC(=O)NCCCC[C@H](NC(=O)CI)C(=O)N[C@H](C)C(=O)N[C@H](C)C(=O)OC(C)(C)C`, the inhibition result in assay [1], in assay [2] and in assay [3] was “inactive” in each case. The values for the minimum inhibitory concentration (MIC) with Escherichia coli and in the assay on Staphylococcus aureus were greater than 500 µg/mL and 500 µg/mL (≈ 902 µM), respectively.
As to `C[C@@H](NC(=O)[C@H](CCCCN)NC(=O)CI)C(=O)O.O=C(O)C(F)(F)F`, the inhibition entry in assay [1], in assay [2] and in assay [3] was “inactive” each time. Further, the MIC with Escherichia coli and with Staphylococcus aureus was greater than 500 µg/mL each time.
For `O=C(CI)NCC(=O)OCc1ccccc1`, the inhibition entry in assay [1], in assay [2] and in assay [3] was “inactive” each time. Moreover, the MIC is 125 µg/mL (≈ 375 µM) in the assay with Escherichia coli and 7.5 µg/mL (≈ 22.5 µM) with Staphylococcus aureus.
In the case of `C[C@@H](NC(=O)[C@H](CCCCN1C(=O)c2ccccc2C1=O)NC(=O)CI)C(=O)N[C@H](C)C(=O)OC(C)(C)C`, the inhibition result in assay [1], in assay [2] and in assay [3] was “inactive” each time. In addition, the minimal inhibitory concentration (MIC) in the assay with Escherichia coli is greater than 500 µg/mL; with Staphylococcus aureus it was 62 µg/mL (≈ 96.5 µM).
For the molecule `C[C@@H](NC(=O)[C@@H](C)NC(=O)[C@H](CCCCN)NC(=O)CI)C(=O)O.O=C(O)C(F)(F)F`, the inhibition result in assay [1], in assay [2] and in assay [3] was “inactive” in each case. Also, the MIC with Escherichia coli and in the assay with Staphylococcus aureus was greater than 500 µg/mL in each case.
In the case of `C[C@@H](NC(=O)[C@@H](C)NC(=O)[C@H](CCCCN1C(=O)c2ccccc2C1=O)NC(=O)CI)C(=O)O`, the inhibition result in assay [1], in assay [2] and in assay [3] was “inactive” in each case. Besides, the MIC is greater than 500 µg/mL in the assay with Escherichia coli and 500 µg/mL (≈ 853 µM) in the assay on Staphylococcus aureus.
In the case of `CC(C)(C)OC(=O)CCCCNC(=O)CI`, the inhibition result in assay [1], in assay [2] and in assay [3] was “inactive” throughout. In addition, the MIC in the assay on Escherichia coli amounted to 500 µg/mL (≈ 1470 µM); with Staphylococcus aureus it was 7.5 µg/mL (≈ 22 µM).
For `O=C(CI)NCCCCC(=O)OCc1ccccc1`, the inhibition result in assay [1], in assay [2] and in assay [3] was “inactive” throughout. For the same molecule, the values for the MIC in the assay on Escherichia coli and in the assay on Staphylococcus aureus were 62 µg/mL (≈ 165 µM) and less than 0.4 µg/mL, respectively.
In the case of `C[C@@H](NC(=O)[C@H](CCCCN1C(=O)CCC1=O)NC(=O)CI)C(=O)N[C@H](C)C(=O)OC(C)(C)C`, the inhibition entry in assay [1], in assay [2] and in assay [3] was “inactive” throughout. The MIC in the assay with Escherichia coli and in the assay on Staphylococcus aureus was greater than 500 µg/mL each time.
Regarding `C[C@@H](NC(=O)CI)C(=O)OC(C)(C)C`, the inhibition result in assay [1], in assay [2] and in assay [3] was “inactive” throughout. Further, the MIC in the assay with Escherichia coli is greater than 500 µg/mL; in the assay on Staphylococcus aureus it was 31 µg/mL (≈ 99 µM).
Take `C[C@@H](NC(=O)[C@H](CCCCN1C(=O)c2ccccc2C1=O)NC(=O)CI)C(=O)N[C@H](CCC(=O)O)C(=O)O`: the inhibition entry in assay [1], in assay [2] and in assay [3] was “inactive” each time. Also, the values for the MIC in the assay on Escherichia coli and in the assay on Staphylococcus aureus were greater than 500 µg/mL and 250 µg/mL (≈ 388 µM), respectively.
Take `C[C@@H](NC(=O)CI)C(=O)N[C@H](C)C(=O)OC(C)(C)C`: the inhibition entry in assay [1], in assay [2] and in assay [3] was “inactive” each time. The MIC in the assay on Escherichia coli is greater than 500 µg/mL; with Staphylococcus aureus, 31 µg/mL (≈ 80.7 µM).
Take `C[C@@H](NC(=O)[C@@H](C)NC(=O)CBr)C(=O)O`: the inhibition entry in assay [1], in assay [2] and in assay [3] was “inactive” in each case. The MIC in the assay on Escherichia coli was greater than 500 µg/mL; with Staphylococcus aureus it was 500 µg/mL (≈ 1780 µM).
In the case of `C[C@@H](NC(=O)[C@H](CCCCN)NC(=O)CBr)C(=O)O.O=C(O)C(F)(F)F`, the inhibition entry in assay [1], in assay [2] and in assay [3] was “inactive” each time. The MIC in the assay on Escherichia coli and with Staphylococcus aureus was greater than 500 µg/mL in each case.
As to `CC(C)(C)OC(=O)CCCCNC(=O)[C@H](CCCCN1C(=O)c2ccccc2C1=O)NC(=O)CI.O`, the inhibition result in assay [1], in assay [2] and in assay [3] was “inactive” throughout. In addition, the MIC in the assay on Escherichia coli and with Staphylococcus aureus was greater than 500 µg/mL each time.
Take `C[C@@H](NC(=O)[C@H](CCCCNC(=O)OC(C)(C)C)NC(=O)CI)C(=O)OC(C)(C)C`: the inhibition result in assay [1], in assay [2] and in assay [3] was “inactive” each time. For the same molecule, the values for the MIC in the assay on Escherichia coli and in the assay on Staphylococcus aureus were greater than 500 µg/mL and 15 µg/mL (≈ 27.7 µM), respectively.
With `C[C@@H](NC(=O)[C@@H](C)NC(=O)CI)C(=O)O`, the inhibition result in assay [1], in assay [2] and in assay [3] was “inactive” throughout. For the same molecule, the MIC was greater than 500 µg/mL in the assay with Escherichia coli and 500 µg/mL (≈ 1520 µM) in the assay with Staphylococcus aureus.
As to `C[C@@H](NC(=O)[C@H](CCCCNC(=O)OC(C)(C)C)NC(=O)CI)C(=O)N[C@H](C)C(=O)OC(C)(C)C`, the inhibition result in assay [1], in assay [2] and in assay [3] was “inactive” in each case. Also, the minimum inhibitory concentration (MIC) worked out at 500 µg/mL (≈ 816 µM) in the assay on Escherichia coli and 250 µg/mL (≈ 408 µM) in the assay with Staphylococcus aureus.
For `O=C(CI)NCC(=O)NCC(=O)OCc1ccccc1`, the inhibition entry in assay [1], in assay [2] and in assay [3] was “inactive” in each case. Moreover, the values for the minimum inhibitory concentration (MIC) with Escherichia coli and in the assay on Staphylococcus aureus were 62 µg/mL (≈ 159 µM) and 0.9 µg/mL (≈ 2.31 µM), respectively.
Regarding `C[C@@H](NC(=O)[C@@H](C)NC(=O)[C@H](CCCCN)NC(=O)CBr)C(=O)O.O=C(O)C(F)(F)F`, the inhibition result in assay [1], in assay [2] and in assay [3] was “inactive” in each case. In addition, the MIC with Escherichia coli and with Staphylococcus aureus was greater than 500 µg/mL in each case.
With `CC(=O)NCCCC[C@H](NC(=O)CI)C(=O)N[C@H](C)C(=O)N[C@H](C)C(=O)O`, the inhibition entry in assay [1], in assay [2] and in assay [3] was “inactive” throughout. In addition, the minimal inhibitory concentration (MIC) with Escherichia coli and in the assay with Staphylococcus aureus was greater than 500 µg/mL throughout.
Regarding `C[C@@H](NC(=O)[C@@H](C)NC(=O)[C@@H](N)CCCCNC(=O)CI)C(=O)O.O=C(O)C(F)(F)F`, the inhibition entry in assay [1], in assay [2] and in assay [3] was “inactive” in each case. The MIC with Escherichia coli is greater than 500 µg/mL; with Staphylococcus aureus, 500 µg/mL.
Regarding `C[C@@H](NC(=O)[C@@H](C)NC(=O)[C@H](CCCCN1C(=O)CCC1=O)NC(=O)CI)C(=O)O`, the inhibition result in assay [1], in assay [2] and in assay [3] was “inactive” each time. Moreover, the MIC with Escherichia coli is greater than 500 µg/mL; in the assay with Staphylococcus aureus, 500 µg/mL (≈ 929 µM).
